In ChEMBL document CHEMBL1123418, “N-imidazolylchroman-4-ones, N-imidazolyl-1-tetralones, and their alcohols as hypolipemic agents raising high-density lipoproteins” (1986):

test system: Rattus norvegicus; assay: Percent increase in liver weight in rats when administered perorally; assay type: functional; conditions: not given

Structure (SMILES) | Change
O=C1c2ccc(O)cc2CCC1n1ccnc1 (configuration not stated) | -3%
CC(C)(C)c1cc(Br)c2c(c1)C(=O)C(n1ccnc1)CO2 (configuration not stated) | 15%
CCCc1cc2c(cc1OC)OC(C)C(n1ccnc1)C2=O (configuration not stated) | 24%
COc1ccc2c(c1)OCC(n1ccnc1)C2=O (configuration not stated) | 3%
COc1ccc2c(c1)C(=O)C(n1ccnc1)CC2 (configuration not stated) | 10%
O=C1c2cc(Br)cc(Br)c2OCC1n1ccnc1 (configuration not stated) | 29%
O=C1c2cc(Cl)ccc2OCC1n1cccn1 (configuration not stated) | 6%
O=C1c2cc(O)ccc2OCC1n1ccnc1 (configuration not stated) | 3%
O=C1c2ccccc2OC(c2cccnc2)C1n1ccnc1 (configuration not stated) | 4%
O=C1c2ccccc2CCC1n1ccnc1 (configuration not stated) | 13%
Nc1ccc2c(c1)C(=O)C(n1ccnc1)CC2 (configuration not stated) | 3%
O=C1c2ccc(-c3ccccc3)cc2OCC1n1ccnc1 (configuration not stated) | 22%
O=C1c2cc(-c3ccccc3)ccc2CCC1n1ccnc1 (configuration not stated) | 2%
COc1ccc2c(c1)C(O)C(n1ccnc1)CC2 (configuration not stated) | 21%
O=C1c2ccccc2CCC1n1cccn1 (configuration not stated) | 9%
CC1Oc2c(Br)cc(C(=O)O)cc2C(=O)C1n1ccnc1 (configuration not stated) | 4%
CC1Oc2cc(O)ccc2C(=O)C1n1ccnc1 (configuration not stated) | 3%
COc1ccc2c(c1)C(=O)C(n1ccnc1)CO2 (configuration not stated) | 20%

test system: Rattus norvegicus; assay: Compound was tested for its activity in diet-induced Hypercholesterolemic rats at dose 50 mg/kg after peroral administration carnitine acetyl transferase activity(per mg) of protein; assay type: functional; conditions: route oral

Structure (SMILES) | Activity
CCC1(c2ccccc2)C(=O)NC(=O)NC1=O [PHENOBARBITAL] | 4.2

test system: Rattus norvegicus; assay: Compound was tested for its activity in diet-induced Hypercholesterolemic rats at dose 50 mg/kg after peroral administration palmitoyl-CoA oxidation activity(per mg) of protein; assay type: functional; conditions: route oral

Structure (SMILES) | Activity
CCC1(c2ccccc2)C(=O)NC(=O)NC1=O [PHENOBARBITAL] | 1.15

test system: Rattus norvegicus; assay: Compound was tested for Hepatic peroxisomal proliferation effect in male rats treated for 7 days at dose 50 mg/kg protein; assay type: functional; conditions: not given

Structure (SMILES) | Activity
CCC1(c2ccccc2)C(=O)NC(=O)NC1=O [PHENOBARBITAL] | 1.92

test system: Rattus norvegicus; assay: Percent change in total cholesterol concentration in serum from hypercholesterolemic rats at dose 23 mg/kg (po); assay type: functional; conditions: not given
In short: (§1)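 Rats were fed 1.5% cholesterol/0.5% cholic acid diet for 7 days, with compounds given by gavage over the last 4 days as a 0.5% Methocel suspension (0.5 mL/100 g). Rats were fasted overnight, killed on day 8 and bled under light CO₂ anesthesia. HDL was isolated by heparin-MnCl₂ precipitation (8000 rpm, 15 min, 4 °C). Total and HDL cholesterol were measured enzymatically-colorimetrically; % change vs control.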

Structure (SMILES) | Change
O=C1c2cc(-c3ccccc3)ccc2CCC1n1ccnc1 (configuration not stated) | 4%

test system: Rattus norvegicus; assay: Percent change in total cholesterol concentration in serum from hypercholesterolemic rats at dose 35 mg/kg (po); assay type: functional; conditions: not given

Structure (SMILES) | Change
CCCc1cc2c(cc1OC)OC(C)C(n1ccnc1)C2=O (configuration not stated) | -57%
Nc1ccc2c(c1)C(=O)C(n1ccnc1)CC2 (configuration not stated) | -24%

test system: Rattus norvegicus; assay: Percent change in total cholesterol concentration in serum from hypercholesterolemic rats at dose 50 mg/kg (po); assay type: functional; conditions: not given

Structure (SMILES) | Change
CCCCCCCCOC1c2cc(Cl)ccc2OCC1n1ccnc1 (configuration not stated) | 42%
O=C1c2ccc(O)cc2CCC1n1ccnc1 (configuration not stated) | 30%
CC(C)(C)c1cc(Br)c2c(c1)C(=O)C(n1ccnc1)CO2 (configuration not stated) | -12%
COc1ccc2c(c1)OCC(n1ccnc1)C2=O (configuration not stated) | 11%
COc1ccc2c(c1)C(=O)C(n1ccnc1)CC2 (configuration not stated) | -40%
O=C1c2cc(Br)cc(Br)c2OCC1n1ccnc1 (configuration not stated) | -68%
O=C1c2cc(Cl)ccc2OCC1n1cccn1 (configuration not stated) | 35%
O=C1c2cc(O)ccc2OCC1n1ccnc1 (configuration not stated) | 9%
O=C1c2ccccc2OC(c2cccnc2)C1n1ccnc1 (configuration not stated) | -4%
O=C1c2ccccc2CCC1n1ccnc1 (configuration not stated) | -34%
Cc1ccc2c(c1)C(=O)C(n1ccnc1)CO2 (configuration not stated) | 7%
O=C1c2ccc(-c3ccccc3)cc2OCC1n1ccnc1 (configuration not stated) | -48%
COc1ccc2c(c1)C(O)C(n1ccnc1)CC2 (configuration not stated) | -24%
O=C1c2ccccc2CCC1n1cccn1 (configuration not stated) | 52%
CC1Oc2c(Br)cc(C(=O)O)cc2C(=O)C1n1ccnc1 (configuration not stated) | -23%
O=C1c2ccsc2CCC1n1ccnc1 (configuration not stated) | 17%
CC1Oc2cc(O)ccc2C(=O)C1n1ccnc1 (configuration not stated) | -22%
COc1ccc2c(c1)C(=O)C(n1ccnc1)CO2 (configuration not stated) | -21%

test system: Rattus norvegicus; assay: Compound was tested for Hepatic peroxisomal proliferation effect in male rats treated for 7 days at dose 50 mg/kg concentration of hepatic proteins(mg/g) in liver; assay type: functional, organism-based; parameters: dose 50 mg/kg; conditions: not given

Structure (SMILES) | Concentration
CCC1(c2ccccc2)C(=O)NC(=O)NC1=O [PHENOBARBITAL] | 40.6

test system: Rattus norvegicus; assay: Percent change in high density lipoproteins cholesterol concentration in serum from hypercholesterolemic rats at dose 23 mg/kg (po); assay type: functional; conditions: not given; in short: as §1

Structure (SMILES) | Change
O=C1c2cc(-c3ccccc3)ccc2CCC1n1ccnc1 (configuration not stated) | 8%

test system: Rattus norvegicus; assay: Percent change in high density lipoproteins cholesterol concentration in serum from hypercholesterolemic rats at dose 35 mg/kg (po); assay type: functional; conditions: not given; in short: as §1

Structure (SMILES) | Change
CCCc1cc2c(cc1OC)OC(C)C(n1ccnc1)C2=O (configuration not stated) | 152%
Nc1ccc2c(c1)C(=O)C(n1ccnc1)CC2 (configuration not stated) | 31%

test system: Rattus norvegicus; assay: Percent change in high density lipoproteins cholesterol concentration in serum from hypercholesterolemic rats at dose 50 mg/kg (po); assay type: functional; conditions: not given; in short: as §1

Structure (SMILES) | Change
CCCCCCCCOC1c2cc(Cl)ccc2OCC1n1ccnc1 (configuration not stated) | 18%
O=C1c2ccc(O)cc2CCC1n1ccnc1 (configuration not stated) | 12%
CC(C)(C)c1cc(Br)c2c(c1)C(=O)C(n1ccnc1)CO2 (configuration not stated) | 57%
COc1ccc2c(c1)OCC(n1ccnc1)C2=O (configuration not stated) | -1%
COc1ccc2c(c1)C(=O)C(n1ccnc1)CC2 (configuration not stated) | 52%
O=C1c2cc(Br)cc(Br)c2OCC1n1ccnc1 (configuration not stated) | 171%
O=C1c2cc(Cl)ccc2OCC1n1cccn1 (configuration not stated) | 13%
O=C1c2cc(O)ccc2OCC1n1ccnc1 (configuration not stated) | -4%
O=C1c2ccccc2OC(c2cccnc2)C1n1ccnc1 (configuration not stated) | 12%
O=C1c2ccccc2CCC1n1ccnc1 (configuration not stated) | 94%
Cc1ccc2c(c1)C(=O)C(n1ccnc1)CO2 (configuration not stated) | 32%
O=C1c2ccc(-c3ccccc3)cc2OCC1n1ccnc1 (configuration not stated) | 118%
COc1ccc2c(c1)C(O)C(n1ccnc1)CC2 (configuration not stated) | 88%
O=C1c2ccccc2CCC1n1cccn1 (configuration not stated) | -3%
CC1Oc2c(Br)cc(C(=O)O)cc2C(=O)C1n1ccnc1 (configuration not stated) | -11%
O=C1c2ccsc2CCC1n1ccnc1 (configuration not stated) | 2%
CC1Oc2cc(O)ccc2C(=O)C1n1ccnc1 (configuration not stated) | 2%
COc1ccc2c(c1)C(=O)C(n1ccnc1)CO2 (configuration not stated) | 88%

species on record: Rattus norvegicus; assay: Compound was tested in vitro for inhibition of Cholesterol biosynthesis in rat liver slices, % inhibition of [14C]acetate incorporation in neutral lipids at 2 e10-4 concentration; assay type: functional; conditions: not given
In short: (§2)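 Liver slices (250 mg) from fed male rats were incubated in Krebs-Ringer bicarbonate, pH 7.4, with 4 mM [2-¹⁴C]acetate under 95% O₂-5% CO₂. Compounds were tested at a final 2 × 10⁻⁴ M, or 5 × 10⁻⁵ M for one compound. ¹⁴C incorporation into cholesterol and into petroleum-ether-soluble nonsaponifiable neutral lipids gave % inhibition; mean of four determinations.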

Structure (SMILES) | Inhibition
Nc1ccc2c(c1)C(=O)C(n1ccnc1)CC2 (configuration not stated) | 0%

species on record: Rattus norvegicus; assay: Compound was tested in vitro for inhibition of Cholesterol biosynthesis in rat liver slices, % inhibition of [14C]-acetate incorporation in cholesterol at 2 e10-4 concentration; assay type: functional; conditions: not given; in short: as §2

Structure (SMILES) | Inhibition
Nc1ccc2c(c1)C(=O)C(n1ccnc1)CC2 (configuration not stated) | 74%

test system: not listed separately; assay: Compound was tested for Hepatic peroxisomal proliferation effect in male rats treated for 7 days at dose 50 mg/kg ratio of % liver weight to % body weight; assay type: functional; conditions: not given

Structure (SMILES) | Ratio
CCC1(c2ccccc2)C(=O)NC(=O)NC1=O [PHENOBARBITAL] | 4.32%
